Results taken from ChEMBL document CHEMBL2177069, “Novel peptidomimetic compounds containing redox active chalcogens and quinones as potential anticancer agents” (Eur J Med Chem, 2012).

Tests used:
Saccharomyces cerevisiae [1] = assay: Growth inhibition of UFD2-deficient Saccharomyces cerevisiae YDL190C mutant at 20 ug/disc after 24 to 48 hrs by agar diffusion assay; assay type: functional; details: read-out: DIZ
Summary of the method: (§1)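 S. cerevisiae deletion mutants or wild type grown on YPD, seeded into liquid agar medium at an optical density of 0.1. 6 mm paper discs soaked with methanolic compound solution were placed on the plates and incubated at 30 °C. Growth was checked after 1 and 2 days, and the inhibition zone diameter was recorded in mm.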

Saccharomyces cerevisiae [2] = assay: Growth inhibition of COX17-deficient Saccharomyces cerevisiae YLL009C mutant at 20 ug/disc after 24 to 48 hrs by agar diffusion assay; assay type: functional; details: read-out: DIZ; summary of the method: as §1
Saccharomyces cerevisiae [3] = assay: Growth inhibition of RCK1-deficient Saccharomyces cerevisiae YGL158W mutant at 20 ug/disc after 24 to 48 hrs by agar diffusion assay; assay type: functional; details: read-out: DIZ; summary of the method: as §1
Saccharomyces cerevisiae [4] = assay: Growth inhibition of POS5-deficient Saccharomyces cerevisiae YPL188W mutant at 20 ug/disc after 24 to 48 hrs by agar diffusion assay; assay type: functional; details: read-out: DIZ; summary of the method: as §1
Saccharomyces cerevisiae [5] = assay: Growth inhibition of WSC4-deficient Saccharomyces cerevisiae YHL028W mutant at 20 ug/disc 24 to 48 hrs by agar diffusion assay; assay type: functional; details: read-out: DIZ; summary of the method: as §1
Saccharomyces cerevisiae [6] = assay: Growth inhibition of SOD2-deficient Saccharomyces cerevisiae YHR008C mutant at 20 ug/disc 24 to 48 hrs by agar diffusion assay; assay type: functional; details: read-out: DIZ; summary of the method: as §1
Saccharomyces cerevisiae [7] = assay: Growth inhibition of SOD1-deficient Saccharomyces cerevisiae YJR104C mutant at 20 ug/disc after 24 to 48 hrs by agar diffusion assay; assay type: functional; details: read-out: DIZ; summary of the method: as §1
HUVEC = assay: Cytotoxicity against human HUVEC cells after 24 hrs by MTT assay; assay type: cell-based
Summary of the method: (§2)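 MTT assay. Cells were seeded at 50,000 cells/mL in medium with 10% fetal calf serum and grown for two days at 37 °C, 10% CO2. Serial dilutions of compound were then added for 24 h. MTT was added (final 0.5 mg/mL) for 2 h, and the formazan was pelleted, washed, dissolved in isopropanol with 0.4% HCl and read at 590 nm. IC50 is the concentration giving 50% of untreated-control absorbance, taken from dose-response curves; mean of two parallel experiments.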

A-431 = assay: Cytotoxicity against human A431 cells after 24 hrs by MTT assay; assay type: functional, cell-based; details: A-431, 24 h; summary of the method: as §2
BT-549 = assay: Cytotoxicity against human BT549 cells; assay type: functional
Hs-578T = assay: Cytotoxicity against human Hs578T cells; assay type: functional
MCF7 = assay: Cytotoxicity against human MCF7 cells; assay type: functional
UO-31 = assay: Cytotoxicity against human UO31 cells; assay type: functional
PC-3 = assay: Cytotoxicity against human PC3 cells; assay type: functional
CAKI-1 = assay: Cytotoxicity against human Caki1 cells; assay type: functional
ACHN = assay: Cytotoxicity against human ACHN cells; assay type: functional
SK-OV-3 = assay: Cytotoxicity against human SKOV3 cells; assay type: functional
OVCAR-8 = assay: Cytotoxicity against human OVCAR8 cells; assay type: functional
OVCAR-4 = assay: Cytotoxicity against human OVCAR4 cells; assay type: functional
OVCAR-3 = assay: Cytotoxicity against human OVCAR3 cells; assay type: functional
Malme-3M = assay: Cytotoxicity against human MALME-3M cells; assay type: functional
SF-539 = assay: Cytotoxicity against human SF539 cells; assay type: functional
SF-268 = assay: Cytotoxicity against human SF268 cells; assay type: functional
KM12 = assay: Cytotoxicity against human KM12 cells; assay type: functional
HCC 2998 = assay: Cytotoxicity against human HCC2998 cells; assay type: functional
NCI-H522 = assay: Cytotoxicity against human NCI-H522 cells; assay type: functional
NCI-H460 = assay: Cytotoxicity against human NCI-H460 cells; assay type: functional
NCI-H226 = assay: Cytotoxicity against human NCI-H226 cells; assay type: functional
A549 = assay: Cytotoxicity against human A549 cells; assay type: functional
MOLT-4 = assay: Cytotoxicity against human MOLT4 cells; assay type: functional

CC1=C([Se]CC(OC(=O)[C@@H](CSSC(C)(C)C)NC(=O)C(C)(C)C)C(=O)NCCCCCC(=O)OCc2ccccc2)C(=O)c2ccccc2C1=O (some centres not stated)
zone of inhibition at 20 µg/disc (Saccharomyces cerevisiae [1]): 0 mm | zone of inhibition at 20 µg/disc (Saccharomyces cerevisiae [2]): 0 mm | zone of inhibition at 20 µg/disc (Saccharomyces cerevisiae [3]): 0 mm | zone of inhibition at 20 µg/disc (Saccharomyces cerevisiae [4]): 0 mm | zone of inhibition at 20 µg/disc (Saccharomyces cerevisiae [5]): 14 mm | zone of inhibition at 20 µg/disc (Saccharomyces cerevisiae [6]): 0 mm | zone of inhibition at 20 µg/disc (Saccharomyces cerevisiae [7]): 12 mm | IC50 (HUVEC): 10 µM | IC50 (A-431): 4 µM | GI50 (BT-549): 1.78 µM | LC50 (BT-549): 5.62 µM | TGI (BT-549; read-out: pTGI (converted)): 3.16 µM | GI50 (Hs-578T): 2.19 µM | LC50 (Hs-578T): > 100 µM | TGI (Hs-578T; read-out: pTGI (converted)): 5.5 µM | GI50 (MCF7): 3.02 µM | LC50 (MCF7): 50.1 µM | TGI (MCF7; read-out: pTGI (converted)): 9.77 µM | GI50 (UO-31): 1.48 µM | LC50 (UO-31): 6.76 µM | TGI (UO-31; read-out: pTGI (converted)): 3.16 µM | GI50 (PC-3): 1.51 µM | LC50 (PC-3): 8.71 µM | TGI (PC-3; read-out: pTGI (converted)): 3.63 µM | GI50 (CAKI-1): 2.19 µM | LC50 (CAKI-1): 9.33 µM | TGI (CAKI-1; read-out: pTGI (converted)): 4.57 µM | GI50 (ACHN): 2.14 µM | LC50 (ACHN): 14.5 µM | TGI (ACHN; read-out: pTGI (converted)): 4.9 µM | GI50 (SK-OV-3): 1.55 µM | LC50 (SK-OV-3): 5.5 µM | TGI (SK-OV-3; read-out: pTGI (converted)): 2.95 µM | GI50 (OVCAR-8): 2 µM | LC50 (OVCAR-8): 7.08 µM | TGI (OVCAR-8; read-out: pTGI (converted)): 3.8 µM | GI50 (OVCAR-4): 1.58 µM | LC50 (OVCAR-4): 5.62 µM | TGI (OVCAR-4; read-out: pTGI (converted)): 2.95 µM | GI50 (OVCAR-3): 1.86 µM | LC50 (OVCAR-3): 6.17 µM | TGI (OVCAR-3; read-out: pTGI (converted)): 3.39 µM | GI50 (Malme-3M): 2.51 µM | LC50 (Malme-3M): 13.5 µM | TGI (Malme-3M; read-out: pTGI (converted)): 5.13 µM | GI50 (SF-539): 1.91 µM | LC50 (SF-539): 5.89 µM | TGI (SF-539; read-out: pTGI (converted)): 3.39 µM | GI50 (SF-268): 1.91 µM | LC50 (SF-268): 6.46 µM | TGI (SF-268; read-out: pTGI (converted)): 3.55 µM | GI50 (KM12): 1.78 µM | LC50 (KM12): 6.76 µM | TGI (KM12; read-out: pTGI (converted)): 3.47 µM | GI50 (HCC 2998): 2.19 µM | LC50 (HCC 2998): 7.24 µM | TGI (HCC 2998; read-out: pTGI (converted)): 3.98 µM | GI50 (NCI-H522): 1.7 µM | LC50 (NCI-H522): 6.17 µM | TGI (NCI-H522; read-out: pTGI (converted)): 3.24 µM | GI50 (NCI-H460): 0.631 µM | LC50 (NCI-H460): 9.55 µM | TGI (NCI-H460; read-out: pTGI (converted)): 2.51 µM | GI50 (NCI-H226): 2.34 µM | CC50 (NCI-H226; read-out: pLC50 (the source's name) (converted)): 9.12 µM | TGI (NCI-H226; read-out: pTGI (converted)): 4.68 µM | GI50 (A549): 2.09 µM | LC50 (A549): > 100 µM | TGI (A549; read-out: pTGI (converted)): 5.37 µM | GI50 (MOLT-4): 3.24 µM | LC50 (MOLT-4): > 100 µM | TGI (MOLT-4; read-out: pTGI (converted)): 9.55 µM
